Reference: PMC3178889 (Nature neuroscience, 2011)
“Also recorded” adds a separate entry of the source. Blank lines part the entries; values can stand above or below the substance they belong to. No end group written: not given here. *: point of attachment. Myristoyl = CCCCCCCCCCCCCC(=O)*; Lauroyl = CCCCCCCCCCCC(=O)*

Key:
binding of Tα to UNC119 = system: binding of Tα to UNC119; set-up: species or system bovine; conditions: GST-UNC119 pulldown from retina lysate in the presence of peptide; immunoblot
human UNC119 = human UNC119 (Homo sapiens, UniProt Q13432); experiment: Isothermal titration calorimetry; type: binding; conditions: ITC; for binding relative to the lauroyl Tα peptide: compared with lauroyl-GAGASAEEKH
GST-UNC119 = GST-UNC119 pulldown of proteins from retina lysates or HEK cells; type: binding, bovine
rod photoreceptors = conditions: passive diffusion after light activation; cited from earlier work
Tα = experiment: GST-UNC119B pulldown from bovine retina lysate; type: binding; conditions: unpublished results of the authors
[1] = system: GTPase activity of Tα (purified Tαβγ); experiment: GTPase activity of purified Tαβγ in the presence of depleted ROS membranes; type: biochemical
Summary of the method: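 Purified native transducin (Tαβγ) reconstituted with depleted rod outer segment membranes, which carry rhodopsin and a trace of residual transducin. […] Components (transducin, UNC119, depleted membranes) checked by SDS-PAGE.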

transducin = conditions: absence of rhodopsin; cited from earlier work

competition for binding of Tα to UNC119 (binding of Tα to UNC119): did not
Substance: GAGASAEEKH

competition for binding of Tα to UNC119 (binding of Tα to UNC119): competes for binding
Substance: Lauroyl-GAGASAEEKH

binding relative to the lauroyl Tα peptide (human UNC119; listed as Lauroyl-ODR-3): more than one order of magnitude weaker | binding relative to the lauroyl Tα peptide (human UNC119; listed as ODR-3 N-terminal peptide): lower affinity interaction
Substance: Lauroyl-GSCQSNENSE

interaction with recombinant human UNC119 (human UNC119): tight binding | number of binding sites (human UNC119; one-site model): single site
Substance: Myristoyl-GAGASAEEKH

Substance: Tα(G2A): Tα with G2 replaced with alanine, a mutation preventing Tα acylation
interaction with GST-UNC119 in pulldown of protein expressed in HEK cells (GST-UNC119; bovine Tα or Tα(G2A) expressed in HEK cells, anti-Tα blot): does not interact; also recorded: did not interact

Substance: Tα: rod photoreceptor transducin α-subunit
interaction with GST-UNC119 in pulldown from retina lysate (GST-UNC119; bovine or mouse retina lysate, Coomassie/LC-MS/MS or immunoblot): UNC119 interacts with Tα; also recorded: is pulled down | t1/2 of light-induced translocation to the inner segment (rod photoreceptors): 3 to 5 min

Substance: Tβγ: transducin βγ subunits
t1/2 of light-induced translocation to the inner segment (rod photoreceptors): approximately 12 min

Substance: UNC119B: isoform encoded by UNC119B gene, 61% similar and 52% identical to UNC119
pulldown of Tα by GST-UNC119B (Tα): pulls down Tα from bovine retina lysate

Substance: transducin: purified native heterotrimeric transducin
Kcat of GTPase ([1]; depleted ROS membranes reconstituted with transducin): 1.5 moles GTPhydrolyzed/mol transducin/min | GTPase activity rate of the reconstituted system ([1]; purified Tαβγ in the presence of ROS membranes, Fig. 5C red line): 1.5 mole GTP/min | GTP/GDP exchange rate constant (transducin): 10^−4 /sec
